ChEMBL document CHEMBL1121365, “N,N'-Dialkylbis(dichlorophenyl)ethylenediamines and -imidazolidines: relationship between structure and estradiol receptor affinity” (J Med Chem, 1980)

Legend:
[1] = molecular target: T1, Estrogen receptor (Rattus norvegicus) (UniProt P06211+Q62986); assay: In vitro association constant when complexed with the Estrogen receptor in Sprague-Dawley rat; Inhibition less than 10% at a ratio of [3H]estradiol/substance of 10e-4 M; format: protein assay
[2] = molecular target: T2, Estrogen receptor (Mus musculus) (UniProt O08537+P19785); assay: Uterotrophic effect in immature mice as uterine dry weight(mg) relative to body weight(g) at 100 ug/day dose; format: functional, tissue-based; details: Uterus
T2 sequence (O08537 whole entry, looked up): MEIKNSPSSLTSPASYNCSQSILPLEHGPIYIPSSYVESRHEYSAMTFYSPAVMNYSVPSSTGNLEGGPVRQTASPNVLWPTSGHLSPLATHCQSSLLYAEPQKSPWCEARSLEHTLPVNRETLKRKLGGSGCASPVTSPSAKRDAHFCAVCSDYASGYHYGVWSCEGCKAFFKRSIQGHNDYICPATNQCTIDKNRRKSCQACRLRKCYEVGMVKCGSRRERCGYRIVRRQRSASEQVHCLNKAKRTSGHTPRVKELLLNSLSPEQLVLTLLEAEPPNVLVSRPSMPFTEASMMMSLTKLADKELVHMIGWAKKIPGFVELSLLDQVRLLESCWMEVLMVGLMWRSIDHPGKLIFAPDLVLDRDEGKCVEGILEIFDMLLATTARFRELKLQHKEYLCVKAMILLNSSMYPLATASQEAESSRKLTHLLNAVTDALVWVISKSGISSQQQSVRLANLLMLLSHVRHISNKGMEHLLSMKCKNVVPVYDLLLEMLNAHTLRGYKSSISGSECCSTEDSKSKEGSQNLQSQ
T2 sequence (P19785 whole entry, looked up): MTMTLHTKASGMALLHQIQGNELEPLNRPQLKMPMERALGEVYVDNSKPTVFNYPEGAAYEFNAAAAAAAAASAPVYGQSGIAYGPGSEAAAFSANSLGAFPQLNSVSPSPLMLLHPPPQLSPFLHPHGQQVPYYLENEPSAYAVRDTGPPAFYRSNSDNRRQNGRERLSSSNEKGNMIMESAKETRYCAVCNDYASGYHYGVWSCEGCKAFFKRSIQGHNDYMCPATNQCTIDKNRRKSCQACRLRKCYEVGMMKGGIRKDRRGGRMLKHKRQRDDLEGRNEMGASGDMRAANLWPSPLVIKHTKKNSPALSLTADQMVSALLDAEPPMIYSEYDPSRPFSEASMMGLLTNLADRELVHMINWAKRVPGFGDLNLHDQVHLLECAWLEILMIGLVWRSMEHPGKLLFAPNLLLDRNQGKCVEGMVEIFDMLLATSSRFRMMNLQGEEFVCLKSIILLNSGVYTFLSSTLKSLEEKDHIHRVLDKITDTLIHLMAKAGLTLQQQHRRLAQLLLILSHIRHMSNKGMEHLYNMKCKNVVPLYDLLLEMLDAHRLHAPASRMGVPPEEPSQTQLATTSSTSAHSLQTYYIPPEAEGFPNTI
In short: (§1)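 Dorfman uterine weight test for estrogenic and antiestrogenic properties. Compounds were dissolved in arachis oil and given sc. Other details are in an earlier paper.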

[3] = molecular target: T2, Estrogen receptor (Mus musculus); assay: (§2) Uterotrophic effect in immature mice as uterine dry weight(mg) relative to body weight(g) at 500 ug/day dose; format: functional, tissue-based; details: Uterus; in short: as §1
[4] = molecular target: T2, Estrogen receptor (Mus musculus); assay: (§3) Uterotrophic effect in immature mice as uterine dry weight(mg) relative to body weight(g) at 1000 ug/day dose; format: functional, tissue-based; details: Uterus; in short: as §1
[5] = molecular target: T1, Estrogen receptor (Rattus norvegicus); assay: In vitro affinity for rat Estrogen receptor; format: protein assay
[6] = molecular target: T2, Estrogen receptor (Mus musculus); assay: (§4) Uterotrophic effect in immature mice as uterine dry weight(mg) relative to body weight(g) at 2500 ug/day dose; format: functional, tissue-based; details: Uterus; in short: as §1
[7] = molecular target: T2, Estrogen receptor (Mus musculus); assay: (§5) Uterotrophic effect in immature mice as uterine dry weight(mg) relative to body weight(g) at 0 ug/day dose; format: functional, tissue-based; details: Uterus; in short: as §1
[8] = molecular target: T2, Estrogen receptor (Mus musculus); assay: as §4; format: functional, tissue-based; details: Uterus; remark: listed apart in the source
In short: (§6)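 Dorfman uterine weight test for estrogenic and antiestrogenic activity. Compounds were dissolved in arachis oil and given subcutaneously. Uterine weight was the read-out.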

[9] = molecular target: T2, Estrogen receptor (Mus musculus); assay: as §2; format: functional, tissue-based; details: Uterus; in short: as §6; remark: listed apart in the source
[10] = molecular target: T2, Estrogen receptor (Mus musculus); assay: as §5; format: functional, tissue-based; details: Uterus; in short: as §6; remark: listed apart in the source
[11] = molecular target: T2, Estrogen receptor (Mus musculus); assay: Uterotrophic effect in immature mice as uterine dry weight(mg) relative to body weight(g) at 5000 ug/day dose; format: functional, tissue-based; details: Uterus; in short: as §6
[12] = molecular target: T2, Estrogen receptor (Mus musculus); assay: as §3; format: functional, tissue-based; details: Uterus, in the assay text read “100 ug/day” for “1000 ug/day”; in short: as §6
[13] = molecular target: T2, Estrogen receptor (Mus musculus); assay: Uterotrophic effect in immature mice as uterine dry weight(mg) relative to body weight(g) at 20 ug/day dose; format: functional, tissue-based; details: Uterus; in short: as §6
[14] = molecular target: T2, Estrogen receptor (Mus musculus); assay: Uterotrophic effect in immature mice as uterine dry weight(mg) relative to body weight(g) at 2400 ug/day dose; format: functional, tissue-based; details: Uterus; in short: as §6
[15] = molecular target: T2, Estrogen receptor (Mus musculus); assay: Uterotrophic effect in immature mice as uterine dry weight(mg) relative to body weight(g) at 400 ug/day dose; format: functional, tissue-based; details: Uterus; in short: as §6
[16] = molecular target: T2, Estrogen receptor (Mus musculus); assay: Uterotrophic effect in immature mice as uterine dry weight(mg) relative to body weight(g) at 80 ug/day dose; format: functional, tissue-based; details: Uterus; in short: as §6
[17] = molecular target: T2, Estrogen receptor (Mus musculus); assay: Uterotrophic effect in immature mice as uterine dry weight(mg) relative to body weight(g) at 24 ug/day dose; format: functional, tissue-based; details: Uterus; in short: as §6

Structure (SMILES)	inhibition [1]	Ka [5]	also measured
CNC(c1ccc(Cl)cc1Cl)C(NC)c1ccc(Cl)cc1Cl (stereo in doubt; 2a (d,l))	< 10%		
CCNC(c1c(Cl)cccc1Cl)C(NCC)c1c(Cl)cccc1Cl (stereo in doubt)		670000	Effect [2]: 22.7; Effect [3]: 23.5; Effect [4]: 27.4; Effect [6]: 35.6; Effect [7]: 12.8
CCCCNC(c1c(Cl)cccc1Cl)C(NCCCC)c1c(Cl)cccc1Cl (stereo in doubt; 2h (d,l))	< 10%		
CNC(c1c(Cl)cccc1Cl)C(NC)c1c(Cl)cccc1Cl (stereo in doubt; 2e (d,l))		140000	
CCN1CN(CC)C(c2ccc(Cl)c(Cl)c2)C1c1ccc(Cl)c(Cl)c1 (stereo in doubt)	< 10%		
CN1CN(C)C(c2c(Cl)cccc2Cl)C1c1c(Cl)cccc1Cl (stereo in doubt; cis)		180000	
CCCCN1CN(CCCC)C(c2c(Cl)cccc2Cl)C1c1c(Cl)cccc1Cl (stereo in doubt; cis)	< 10%		
CN1CN(C)C(c2c(Cl)cccc2Cl)C1c1c(Cl)cccc1Cl (stereo in doubt; trans)		480000	
CNC(c1ccc(Cl)cc1Cl)C(NC)c1ccc(Cl)cc1Cl (stereo in doubt)	< 10%		
CCCCN1CN(CCCC)C(c2c(Cl)cccc2Cl)C1c1c(Cl)cccc1Cl (stereo in doubt; trans)	< 10%		
CCCN1CN(CCC)C(c2c(Cl)cccc2Cl)C1c1c(Cl)cccc1Cl (stereo in doubt)		320000	Effect [8]: 19.7; Effect [9]: 16.2; Effect [10]: 12.8; Effect [11]: 24.5; Effect [12]: 17.7
CCCN1CN(CCC)C(c2c(Cl)cccc2Cl)C1c1c(Cl)cccc1Cl (trans isomer)		1.6e+06	Effect [8]: 43; Effect [9]: 28; Effect [10]: 12.9; Effect [13]: 19.6; Effect [12]: 21.4
CCN1CN(CC)C(c2ccc(Cl)c(Cl)c2)C1c1ccc(Cl)c(Cl)c1 (trans isomer)	< 10%		
CCCCNC(c1ccc(Cl)cc1Cl)C(NCCCC)c1ccc(Cl)cc1Cl (stereo in doubt)	< 10%		
CCN1CN(CC)C(c2ccc(Cl)cc2Cl)C1c1ccc(Cl)cc1Cl (trans isomer)	< 10%		
CCNC(c1ccc(Cl)cc1Cl)C(NCC)c1ccc(Cl)cc1Cl (stereo in doubt; 2b (d,l))	< 10%		
CCCCNC(c1c(Cl)cccc1Cl)C(NCCCC)c1c(Cl)cccc1Cl (stereo in doubt)	< 10%		
CCCNC(c1ccc(Cl)cc1Cl)C(NCCC)c1ccc(Cl)cc1Cl (stereo in doubt; 2c (d,l))	< 10%		
CCNC(c1cc(Cl)cc(Cl)c1)C(NCC)c1cc(Cl)cc(Cl)c1 (stereo in doubt; 21 (d,l))	< 10%		

Structure (SMILES)	inhibition [1]	Ka [5]	also measured
CCCCNC(c1ccc(Cl)cc1Cl)C(NCCCC)c1ccc(Cl)cc1Cl (stereo in doubt; 2d (d,l))	< 10%		
CCN1CN(CC)C(c2cc(Cl)cc(Cl)c2)C1c1cc(Cl)cc(Cl)c1 (trans isomer)	< 10%		
CC[C@H](c1ccc(O)cc1)[C@@H](CC)c1ccc(O)cc1		8.3e+08	
CCCNC(c1c(Cl)cccc1Cl)C(NCCC)c1c(Cl)cccc1Cl (stereo in doubt)		2.3e+06	Effect [8]: 31.3; Effect [9]: 22.6; Effect [10]: 12.9; Effect [13]: 14.8; Effect [12]: 17.5
CCCNC(c1ccc(Cl)cc1Cl)C(NCCC)c1ccc(Cl)cc1Cl (stereo in doubt)	< 10%		
CCNC(c1c(Cl)cccc1Cl)C(NCC)c1c(Cl)cccc1Cl (stereo in doubt; 2f (d,l))		130000	
CCNC(c1ccc(Cl)c(Cl)c1)C(NCC)c1ccc(Cl)c(Cl)c1 (stereo in doubt)	< 10%		
CCN1CN(CC)C(c2ccc(Cl)cc2Cl)C1c1ccc(Cl)cc1Cl (stereo in doubt)	< 10%		
CCNC(c1cc(Cl)cc(Cl)c1)C(NCC)c1cc(Cl)cc(Cl)c1 (stereo in doubt)	< 10%		
CCN1CN(CC)C(c2c(Cl)cccc2Cl)C1c1c(Cl)cccc1Cl (cis isomer)		200000	Effect [8]: 22.3; Effect [9]: 19.7; Effect [10]: 12.8; Effect [12]: 17.1
CCCNC(c1c(Cl)cccc1Cl)C(NCCC)c1c(Cl)cccc1Cl (stereo in doubt; 2g (d,l))		830000	Effect [9]: 27.1; Effect [10]: 12.9; Effect [13]: 15.5; Effect [12]: 19.6
CCCCNC(c1ccc(Cl)c(Cl)c1)C(NCCCC)c1ccc(Cl)c(Cl)c1 (stereo in doubt)	< 10%		
CCNC(c1ccc(Cl)c(Cl)c1)C(NCC)c1ccc(Cl)c(Cl)c1 (stereo in doubt; 2i (d,l))	< 10%		
CCN1CN(CC)C(c2cc(Cl)cc(Cl)c2)C1c1cc(Cl)cc(Cl)c1 (cis isomer)	< 10%		
CCN1CN(CC)C(c2c(Cl)cccc2Cl)C1c1c(Cl)cccc1Cl (trans isomer)		200000	Effect [14]: 46.2; Effect [10]: 14.9; Effect [15]: 38.1; Effect [16]: 24.2; Effect [17]: 22.8
CNC(c1c(Cl)cccc1Cl)C(NC)c1c(Cl)cccc1Cl (stereo in doubt)		91000	
CCNC(c1ccc(Cl)cc1Cl)C(NCC)c1ccc(Cl)cc1Cl (stereo in doubt)	< 10%		
CCCCNC(c1ccc(Cl)c(Cl)c1)C(NCCCC)c1ccc(Cl)c(Cl)c1 (stereo in doubt; 2k (d,l))	< 10%		
